Data as given in ChEMBL document CHEMBL5360562 (Eur J Med Chem, 2023).

Tests used:
Assay type in all cases: functional
[1] = test system: Acinetobacter baumannii; assay: Potentiation of erythromycin antibacterial activity against Acinetobacter baumannii AB5075 assessed as erythromycin MIC at 2.5 uM incubated for 16 hrs by broth microdilution method
[2] = test system: Acinetobacter baumannii; assay: Potentiation of rifampicin antibacterial activity against Acinetobacter baumannii AB5075 assessed as rifampicin MIC at 10 uM incubated for 16 hrs by broth microdilution method
[3] = test system: Acinetobacter baumannii; assay: Potentiation of erythromycin antibacterial activity against Acinetobacter baumannii AB5075 assessed as erythromycin MIC at 20 uM incubated for 16 hrs by broth microdilution method
[4] = test system: Acinetobacter baumannii; assay: Potentiation of Clarithromycin antibacterial activity against Acinetobacter baumannii AB967 assessed as clarithromycin MIC at 10 uM incubated for 16 hrs by broth microdilution method
[5] = test system: Acinetobacter baumannii; assay: Potentiation of Azithromycin antibacterial activity against Acinetobacter baumannii AB5075 assessed as azithromycin MIC at 10 uM incubated for 16 hrs by broth microdilution method
[6] = test system: Klebsiella pneumoniae; assay: Potentiation of Clarithromycin antibacterial activity against Klebsiella pneumoniae ATCC BAA-2146 assessed as clarithromycin MIC at 7.5 uM incubated for 16 hrs by broth microdilution method
[7] = test system: Acinetobacter baumannii; assay: Potentiation of Clarithromycin antibacterial activity against Acinetobacter baumannii AB3560 assessed as clarithromycin MIC at 10 uM incubated for 16 hrs by broth microdilution method
[8] = test system: Acinetobacter baumannii; assay: Potentiation of Clarithromycin antibacterial activity against Acinetobacter baumannii AB5674 assessed as clarithromycin MIC at 10 uM incubated for 16 hrs by broth microdilution method
[9] = test system: Acinetobacter baumannii; assay: Potentiation of Clarithromycin antibacterial activity against Acinetobacter baumannii AB5075 assessed as fold reduction in clarithromycin MIC at 30 uM incubated for 16 hrs by broth microdilution method
How it was run: (§1)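 Checkerboard-style potentiation by broth microdilution. 6 h day cultures in CAMHB diluted to 5×10^5 CFU/mL. Adjuvant added from 10 mM DMSO stock at fixed concentration throughout. […] Controls: antibiotic alone, adjuvant alone, media only. Incubated stationary at 37 °C for 16 h. MIC is lowest concentration with no visible growth; fold reduction taken against the antibiotic-alone lane.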

[10] = test system: Acinetobacter baumannii; assay: Potentiation of Azithromycin antibacterial activity against Acinetobacter baumannii AB5075 assessed as azithromycin MIC at 7.5 uM incubated for 16 hrs by broth microdilution method
[11] = test system: Acinetobacter baumannii; assay: Potentiation of Clarithromycin antibacterial activity against Acinetobacter baumannii AB5075 assessed as reduction in clarithromycin MIC at 20 uM incubated for 16 hrs by broth microdilution method
[12] = test system: Pseudomonas aeruginosa; assay: Antibacterial activity against Pseudomonas aeruginosa PAO1 assessed as inhibition of bacterial growth incubated for 16 hrs by broth microdilution method
How it was run: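 Standalone MIC by broth microdilution. 6 h day cultures in cation-adjusted Mueller-Hinton broth (CAMHB) diluted to 5×10^5 CFU/mL. Compound added from 10 mM DMSO stock to 200 μM (highest concentration), then twofold serial dilution. Incubated stationary at 37 °C for 16 h. OD600 read; MIC is lowest concentration with <10% growth versus positive control.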

[13] = test system: Escherichia coli; assay: Potentiation of Clarithromycin antibacterial activity against Escherichia coli ATCC 25922 assessed as clarithromycin MIC at 3.75 uM incubated for 16 hrs by broth microdilution method
[14] = test system: Acinetobacter baumannii; assay: Potentiation of Clarithromycin antibacterial activity against Acinetobacter baumannii AB5075 assessed as clarithromycin MIC at 30 uM incubated for 16 hrs by broth microdilution method
[15] = test system: Escherichia coli; assay: Potentiation of Clarithromycin antibacterial activity against Escherichia coli ATCC 25922 assessed as clarithromycin MIC at 2.5 uM incubated for 16 hrs by broth microdilution method; how it was run: as §1
[16] = test system: Acinetobacter baumannii; assay: Potentiation of Clarithromycin antibacterial activity against Acinetobacter baumannii AB5711 assessed as clarithromycin MIC at 10 uM incubated for 16 hrs by broth microdilution method
[17] = test system: Acinetobacter baumannii; assay: Potentiation of Clarithromycin antibacterial activity against Acinetobacter baumannii AB5075 assessed as clarithromycin MIC at 2.5 uM incubated for 16 hrs by broth microdilution method

SMILES: Cl.Cl.Nc1nc(-c2ccc(NC(=O)Nc3cccc(-c4c[nH]c(N)n4)c3F)cc2F)c[nH]1
- MIC [1]: 32 µg/mL
- MIC [2]: 7 ng/mL
- MIC [3]: ≤ 0.062 µg/mL
- MIC [4]: ≤ 0.062 µg/mL
- MIC [5]: 0.125 µg/mL
- MIC [6]: 16 µg/mL
- MIC [7]: ≤ 0.062 µg/mL
- MIC [8]: ≤ 0.062 µg/mL
- fold change (FC) [9]: >=512
- MIC [10]: 0.5 µg/mL
- fold change (FC) [11]: >=512
- MIC ([11]; Acinetobacter baumannii, AB5075): ≤ 0.062 µg/mL
- MIC [12]: 256 µM
- MIC [13]: 0.125 µg/mL
- MIC [14]: ≤ 0.062 µg/mL
- MIC [15]: 32 µg/mL
- MIC [16]: ≤ 0.062 µg/mL
- MIC [17]: 0.125 µg/mL
